Values after ≈ are worked out from the molar mass of the structure shown. Active and inactive are the calls of the source. The rule behind the calls is not given here.
Key:
Nakaseomyces glabratus = assay: Antifungal activity against Candida glabrata 20/I at 500 micromol/L after 24 to 48 hrs by broth microdilution method; type: functional, organism-based
In short: (§1)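 Broth microdilution in RPMI 1640 with glutamine, fluconazole as reference. For yeasts, MIC is ≥80% growth reduction (IC80) versus control. For filamentous fungi, the value is expressed as IC50. Readings at 24 and 48 h.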

[1] = system: Trichophyton mentagrophytes; assay: Antifungal activity against Trichophyton mentagrophytes 445 after 72 hrs by broth microdilution method; type: functional; conditions: Trichophyton mentagrophytes, 445, 72 h
In short: (§2)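 Filamentous dermatophyte tested by broth microdilution in RPMI 1640 with glutamine, fluconazole as reference. Value expressed as IC50 relative to growth control. Read at 72 and 120 h.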

[2] = system: Staphylococcus epidermidis; assay: Antibacterial activity against Staphylococcus epidermidis H 6966/08 after 24 hrs by broth microdilution method; type: functional; conditions: H 6966/08, 24 h
In short: (§3)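 Broth microdilution in Mueller–Hinton broth, compounds dissolved in DMSO, tested over a dilution series from 500 downward. MIC taken as ≥95% growth reduction (IC95) versus drug-free control. Benzylpenicillin comparator. Readings at 24 and 48 h.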

Mycobacterium kansasii [3] = assay: Antimycobacterial activity against Mycobacterium kansasii 6509/96 after 7 days; type: functional; conditions: 6509/96, 168 h
In short: (§4)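 Micromethod MIC in Šula's semisynthetic medium at 37 °C. Compounds added in DMSO at 1000 down to 0.032 µmol/L. Isoniazid standard in sterile water at 0.5–250 µmol/L. Inocula: H37Rv 10^3, M. avium 10^5, M. kansasii 10^4. Read at 14 and 21 d, plus 7 d for M. kansasii.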

Enterococcus sp. = assay: Antibacterial activity against Enterococcus sp. J 14365/08 at 500 micromol/L after 24 to 48 hrs by broth microdilution method; type: functional, organism-based; in short: as §3
Aspergillus fumigatus [4] = assay: Antifungal activity against Aspergillus fumigatus 231 after 24 hrs by broth microdilution method; type: functional; conditions: Aspergillus fumigatus, 231, 24 h; in short: as §1
Lichtheimia corymbifera [5] = assay: Antifungal activity against Absidia corymbifera 272 after 24 hrs by broth microdilution method; type: functional; conditions: Lichtheimia corymbifera, 272, 24 h; in short: as §1
Escherichia coli = assay: Antibacterial activity against Escherichia coli CCM 4517 at 500 micromol/L after 24 to 48 hrs by broth microdilution method; type: functional, organism-based; in short: as §3
Aspergillus fumigatus [6] = assay: Antifungal activity against Aspergillus fumigatus 231 after 48 hrs by broth microdilution method; type: functional; conditions: Aspergillus fumigatus, 231, 48 h; in short: as §1
Mycobacterium avium [7] = assay: Antimycobacterial activity against isoniazid, rifampicin, ethambutol and ofloxacin-resistant Mycobacterium avium My 330/88 after 21 days; type: functional; conditions: My 330/88, 504 h; in short: as §4
Pichia kudriavzevii [8] = assay: Antifungal activity against Candida krusei E28 after 24 hrs by broth microdilution method; type: functional; conditions: E28, 24 h; in short: as §1
Mycobacterium avium [9] = assay: Antimycobacterial activity against isoniazid, rifampicin, ethambutol and ofloxacin-resistant Mycobacterium avium My 330/88 after 14 days; type: functional; conditions: My 330/88, 336 h; in short: as §4
Mycobacterium kansasii [10] = assay: Antimycobacterial activity against Mycobacterium kansasii My 235/80 after 21 days; type: functional; conditions: My 235/80, 504 h; in short: as §4
Candida albicans [11] = assay: Antifungal activity against Candida albicans ATCC 44859 after 48 hrs by broth microdilution method; type: functional; conditions: ATCC 44859, 48 h; in short: as §1
Mycobacterium kansasii [12] = assay: Antimycobacterial activity against Mycobacterium kansasii 6509/96 after 14 days; type: functional; conditions: 6509/96, 336 h; in short: as §4
Candida albicans [13] = assay: Antifungal activity against Candida albicans ATCC 44859 after 24 hrs by broth microdilution method; type: functional; conditions: ATCC 44859, 24 h; in short: as §1
Staphylococcus aureus [14] = assay: Antibacterial activity against methicillin-resistant Staphylococcus aureus H 5996/08 after 24 hrs by broth microdilution method; type: functional; conditions: H 5996/08, 24 h; in short: as §3
Staphylococcus aureus [15] = assay: Antibacterial activity against methicillin-resistant Staphylococcus aureus H 5996/08 after 48 hrs by broth microdilution method; type: functional; conditions: H 5996/08, 48 h; in short: as §3
Mycobacterium kansasii [16] = assay: Antimycobacterial activity against Mycobacterium kansasii 6509/96 after 21 days; type: functional; conditions: 6509/96, 504 h; in short: as §4
Klebsiella pneumoniae [17] = assay: Antibacterial activity against Klebsiella pneumoniae D 11750/08 at 500 micromol/L after 24 to 48 hrs by broth microdilution method; type: functional, organism-based; in short: as §3
[18] = system: Trichophyton mentagrophytes; assay: Antifungal activity against Trichophyton mentagrophytes 445 after 120 hrs by broth microdilution method; type: functional; conditions: Trichophyton mentagrophytes, 445, 120 h; in short: as §2
Trichosporon asahii [19] = assay: Antifungal activity against Trichosporon asahii 1188 after 48 hrs by broth microdilution method; type: functional; conditions: Trichosporon asahii, 1188, 48 h; in short: as §1
[20] = system: Staphylococcus epidermidis; assay: Antibacterial activity against Staphylococcus epidermidis H 6966/08 after 48 hrs by broth microdilution method; type: functional; conditions: H 6966/08, 48 h; in short: as §3
Pseudomonas aeruginosa = assay: Antibacterial activity against Pseudomonas aeruginosa CCM 1961 at 500 micromol/L after 24 to 48 hrs by broth microdilution method; type: functional, organism-based; in short: as §3
Pichia kudriavzevii [21] = assay: Antifungal activity against Candida krusei E28 after 48 hrs by broth microdilution method; type: functional; conditions: E28, 48 h; in short: as §1
HepG2 = assay: Cytotoxicity against human HepG2 cells after 24 hrs by CellTiter assay; type: cell-based; conditions: HepG2, 24 h
In short: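 HepG2 cells (passage 27–33) in MEM with 10% FBS, L-glutamine and NEAA, seeded at 1×10^4 per well. Treated next day with compounds at 0.1–100 µM (or 0.1–25 µmol/L), triplicates, <1% DMSO, for 24 h at 37 °C, 5% CO2. MTS reagent added for 2 h, absorbance read at 490 nm. IC50 taken against untreated (100%) and 10% DMSO (0%) controls.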

Staphylococcus aureus [22] = assay: Antibacterial activity against Staphylococcus aureus CCM 4516/08 after 48 hrs by broth microdilution method; type: functional; conditions: CCM 4516/08, 48 h; in short: as §3
Lichtheimia corymbifera [23] = assay: Antifungal activity against Absidia corymbifera 272 after 48 hrs by broth microdilution method; type: functional; conditions: Lichtheimia corymbifera, 272, 48 h; in short: as §1
[24] = system: Mycobacterium tuberculosis; assay: Antimycobacterial activity against Mycobacterium tuberculosis H37Rv My 331/88 after 21 days; type: functional; conditions: H37Rv My 331/88, 504 h; in short: as §4
[25] = system: Mycobacterium tuberculosis; assay: Antimycobacterial activity against Mycobacterium tuberculosis H37Rv My 331/88 after 14 days; type: functional; conditions: H37Rv My 331/88, 336 h; in short: as §4
Klebsiella pneumoniae [26] = assay: Antibacterial activity against ESBL-positive Klebsiella pneumoniae J 14368/08 at 500 micromol/L after 24 to 48 hrs by broth microdilution method; type: functional, organism-based; in short: as §3
Mycobacterium kansasii [27] = assay: Antimycobacterial activity against Mycobacterium kansasii My 235/80 after 7 days; type: functional; conditions: My 235/80, 168 h; in short: as §4
Staphylococcus aureus [28] = assay: Antibacterial activity against Staphylococcus aureus CCM 4516/08 after 24 hrs by broth microdilution method; type: functional; conditions: CCM 4516/08, 24 h; in short: as §3
Candida tropicalis = assay: Antifungal activity against Candida tropicalis 156 at 500 micromol/L after 24 to 48 hrs by broth microdilution method; type: functional, organism-based; in short: as §1
Mycobacterium kansasii [29] = assay: Antimycobacterial activity against Mycobacterium kansasii My 235/80 after 14 days; type: functional; conditions: My 235/80, 336 h; in short: as §4
Trichosporon asahii [30] = assay: Antifungal activity against Trichosporon asahii 1188 after 24 hrs by broth microdilution method; type: functional; conditions: Trichosporon asahii, 1188, 24 h; in short: as §1

Structure (SMILES) | Activity (Nakaseomyces glabratus) | MIC50 [1] [µM] | MIC95 [2] [µM] | MIC (Mycobacterium kansasii [3]) [µM] | Activity (Enterococcus sp.) | MIC50 (Aspergillus fumigatus [4]) [µM] | MIC50 (Lichtheimia corymbifera [5]) [µM] | Activity (Escherichia coli) | MIC50 (Aspergillus fumigatus [6]) [µM] | MIC (Mycobacterium avium [7]) [µM] | MIC80 (Pichia kudriavzevii [8]) [µM] | MIC (Mycobacterium avium [9]) [µM] | MIC (Mycobacterium kansasii [10]) [µM] | MIC80 (Candida albicans [11]) [µM] | MIC (Mycobacterium kansasii [12]) [µM] | MIC80 (Candida albicans [13]) [µM] | MIC95 (Staphylococcus aureus [14]) [µM] | MIC95 (Staphylococcus aureus [15]) [µM] | MIC (Mycobacterium kansasii [16]) [µM] | Activity (Klebsiella pneumoniae [17]) | also measured
CCOP(=O)(OCC)Oc1ccc(Br)cc1C(=O)Nc1cccc(Cl)c1 | inactive | 7.81 (≈ 3.61 µg/mL) | 125 (≈ 57.8 µg/mL) | 4 (≈ 1.85 µg/mL) | inactive | > 500 | > 500 | inactive | > 500 | 16 (≈ 7.4 µg/mL) | 31.2 (≈ 14.5 µg/mL) | 16 (≈ 7.4 µg/mL) | 8 (≈ 3.7 µg/mL) | > 500 | 8 (≈ 3.7 µg/mL) | > 500 | 125 (≈ 57.8 µg/mL) | 250 (≈ 116 µg/mL) | 8 (≈ 3.7 µg/mL) | inactive | MIC50 [18]: 15.6 µM (≈ 7.23 µg/mL); MIC80 (Trichosporon asahii [19]): 62.5 µM (≈ 28.9 µg/mL); MIC95 [20]: 250 µM (≈ 116 µg/mL); Activity (Pseudomonas aeruginosa): inactive; MIC80 (Pichia kudriavzevii [21]): 125 µM (≈ 57.8 µg/mL); IC50 (HepG2): 6.52 µM; MIC95 (Staphylococcus aureus [22]): 250 µM (≈ 116 µg/mL); MIC50 (Lichtheimia corymbifera [23]): > 500 µM; MIC [24]: 4 µM (≈ 1.85 µg/mL); MIC [25]: 4 µM (≈ 1.85 µg/mL); Activity (Klebsiella pneumoniae [26]): inactive; MIC (Mycobacterium kansasii [27]): 4 µM (≈ 1.85 µg/mL); MIC95 (Staphylococcus aureus [28]): 125 µM (≈ 57.8 µg/mL); Activity (Candida tropicalis): inactive; MIC (Mycobacterium kansasii [29]): 8 µM (≈ 3.7 µg/mL); MIC80 (Trichosporon asahii [30]): 15.6 µM (≈ 7.23 µg/mL)
CCOP(=O)(OCC)Oc1ccc(Cl)cc1C(=O)Nc1ccc(Br)cc1 | inactive | 250 (≈ 116 µg/mL) | 125 (≈ 57.8 µg/mL) | 4 (≈ 1.85 µg/mL) | inactive | > 500 | > 500 | inactive | > 500 | 8 (≈ 3.7 µg/mL) | > 500 | 8 (≈ 3.7 µg/mL) | 8 (≈ 3.7 µg/mL) | > 500 | 8 (≈ 3.7 µg/mL) | > 500 | > 500 | > 500 | 8 (≈ 3.7 µg/mL) | inactive | MIC50 [18]: 250 µM (≈ 116 µg/mL); MIC80 (Trichosporon asahii [19]): > 500 µM; MIC95 [20]: 125 µM (≈ 57.8 µg/mL); Activity (Pseudomonas aeruginosa): inactive; MIC80 (Pichia kudriavzevii [21]): > 500 µM; IC50 (HepG2): 1.56 µM; MIC95 (Staphylococcus aureus [22]): 125 µM (≈ 57.8 µg/mL); MIC50 (Lichtheimia corymbifera [23]): > 500 µM; MIC [24]: 2 µM (≈ 0.925 µg/mL); MIC [25]: 2 µM (≈ 0.925 µg/mL); Activity (Klebsiella pneumoniae [26]): inactive; MIC (Mycobacterium kansasii [27]): 4 µM (≈ 1.85 µg/mL); MIC95 (Staphylococcus aureus [28]): 125 µM (≈ 57.8 µg/mL); Activity (Candida tropicalis): inactive; MIC (Mycobacterium kansasii [29]): 8 µM (≈ 3.7 µg/mL); MIC80 (Trichosporon asahii [30]): > 500 µM
